Reference: ChEMBL document CHEMBL3352568, “Synthesis and evaluation of in vitro antimycobacterial activity of novel 1H-benzo[d]imidazole derivatives and analogues” (Eur J Med Chem, 2015)
In brackets after ≈: the same amount, converted by molar mass.

Key:
[1] = tested on: Mycobacterium tuberculosis; experiment: Antimicrobial activity against Mycobacterium tuberculosis Spec. 210 by two-fold serial dilution method; type: functional
How it was run: (§1)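 Classical test-tube successive two-fold dilution in Youmans' modification of Proskauer and Beck liquid medium with 10% bovine serum. Inocula from 14-day-old cultures. Compounds dissolved in ethylene glycol (stock 10 mg/mL), diluted in medium to 0.75–100 µg/mL. Incubated at 37 °C. MIC is the lowest concentration inhibiting growth relative to a compound-free control.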

[2] = tested on: Mycobacterium tuberculosis; experiment: Antimicrobial activity against Mycobacterium tuberculosis Spec. 192 by two-fold serial dilution method; type: functional; how it was run: as §1
[3] = tested on: Mycobacterium tuberculosis; experiment: Antimicrobial activity against Mycobacterium tuberculosis H37Rv by two-fold serial dilution method; type: functional; how it was run: as §1
LLC-PK1 = experiment: Cytotoxicity against pig LLC-PK1 cells assessed as growth inhibition after 120 hrs by MTT assay; type: cell-based; conditions: Sus scrofa, LLC-PK1, 120 h
How it was run: (§2)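 LLC-PK1 cells were seeded at 1.25x10^4/well in Medium 199 with 3% FBS and penicillin/streptomycin and attached overnight. Compounds were added from DMSO stocks at 200-fold concentration, with DMSO-only controls, and cells were exposed continuously for 120 h at 37 °C in 5% CO2. MTT (4 mg/mL in PBS) was added for 4 h, formazan dissolved in DMSO, and A540 read versus untreated cells. IC50 was taken as 50% growth inhibition; at least two independent experiments in duplicate.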

A549 = experiment: Cytotoxicity against human A549 cells assessed as growth inhibition after 120 hrs by MTT assay; type: functional, cell-based; conditions: A549, 120 h
How it was run: as §2, with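 “A549” for “LLC-PK1”, “4x10^3/well” for “1.25x10^4/well”, “RPMI1640” for “Medium 199”, “10%” for “3%”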

| SMILES | MIC [1] | MIC [2] | MIC [3] | IC50 (LLC-PK1) | IC50 (A549) |
| --- | --- | --- | --- | --- | --- |
| Clc1ccc2[nH]c(-c3cc(-c4ccccc4)ccn3)nc2c1 | 6.2 µg/mL (≈ 20.3 µM) | 12.5 µg/mL (≈ 40.9 µM) | 12.5 µg/mL (≈ 40.9 µM) | – | – |
| Cc1cc2nc(CCCC3CCCCC3)[nH]c2cc1C | 6.2 µg/mL (≈ 22.9 µM) | 6.2 µg/mL (≈ 22.9 µM) | 25 µg/mL (≈ 92.4 µM) | – | – |
| Brc1cnc2[nH]c(-c3cc(-c4ccccc4)ccn3)nc2c1 | 25 µg/mL (≈ 71.2 µM) | 25 µg/mL (≈ 71.2 µM) | 25 µg/mL (≈ 71.2 µM) | – | – |
| Clc1ccc2[nH]c(CCC3CCCCC3)nc2c1 | 0.75 µg/mL (≈ 2.85 µM) | 0.75 µg/mL (≈ 2.85 µM) | 0.75 µg/mL (≈ 2.85 µM) | 17.1 µM | 10.9 µM |
| NC(=O)c1cnccn1 [PYRAZINAMIDE] | > 400 µg/mL | 25 µg/mL (≈ 203 µM) | 25 µg/mL (≈ 203 µM) | – | – |
| c1ccc(-c2ccnc(-c3nc4ccccc4[nH]3)c2)cc1 | 6.2 µg/mL (≈ 22.9 µM) | 6.2 µg/mL (≈ 22.9 µM) | 12.5 µg/mL (≈ 46.1 µM) | – | – |
| Cc1ccc2[nH]c(CCCc3ccccc3)nc2c1 | 100 µg/mL (≈ 399 µM) | 6.2 µg/mL (≈ 24.8 µM) | 25 µg/mL (≈ 99.9 µM) | – | – |
| Clc1cc2nc(CCC3CCCCC3)[nH]c2cc1Cl | 0.75 µg/mL (≈ 2.52 µM) | 0.75 µg/mL (≈ 2.52 µM) | 0.75 µg/mL (≈ 2.52 µM) | 9.62 µM | 11.1 µM |
| c1ccc(-c2ccnc(-c3nc4ccncc4[nH]3)c2)cc1 | 3.1 µg/mL (≈ 11.4 µM) | 12.5 µg/mL (≈ 45.9 µM) | 12.5 µg/mL (≈ 45.9 µM) | – | – |
| Fc1ccc2[nH]c(CCC3CCCCC3)nc2c1 | 3.1 µg/mL (≈ 12.6 µM) | 3.1 µg/mL (≈ 12.6 µM) | 3.1 µg/mL (≈ 12.6 µM) | – | – |
| Fc1ccc2[nH]c(-c3cc(-c4ccccc4)ccn3)nc2c1 | 6.2 µg/mL (≈ 21.4 µM) | 12.5 µg/mL (≈ 43.2 µM) | 6.2 µg/mL (≈ 21.4 µM) | – | – |
| Cc1cc2nc(CCCc3ccccc3)[nH]c2cc1C | 6.2 µg/mL (≈ 23.5 µM) | 6.2 µg/mL (≈ 23.5 µM) | 6.2 µg/mL (≈ 23.5 µM) | – | – |
| CO[C@H]1/C=C/O[C@@]2(C)Oc3c(C)c(O)c4c(O)c(c(/C=N/N5CCN(C)CC5)c(O)c4c3C2=O)NC(=O)/C(C)=C\C=C\[C@H](C)[C@H](O)[C@@H](C)[C@@H](O)[C@@H](C)[C@H](OC(C)=O)[C@@H]1C [RIFAMPIN] | 2.5 µg/mL (≈ 3.04 µM) | 1.2 µg/mL (≈ 1.46 µM) | 1.2 µg/mL (≈ 1.46 µM) | – | – |
| Cc1ccc2[nH]c(-c3cc(-c4ccccc4)ccn3)nc2c1 | 3.1 µg/mL (≈ 10.9 µM) | 6.2 µg/mL (≈ 21.7 µM) | 3.1 µg/mL (≈ 10.9 µM) | – | – |
| O=[N+]([O-])c1ccc2[nH]c(CCC3CCCCC3)nc2c1 | 3.1 µg/mL (≈ 11.3 µM) | 3.1 µg/mL (≈ 11.3 µM) | 3.1 µg/mL (≈ 11.3 µM) | – | – |
| Fc1ccc2[nH]c(CCCc3ccccc3)nc2c1 | 50 µg/mL (≈ 197 µM) | 50 µg/mL (≈ 197 µM) | 12.5 µg/mL (≈ 49.2 µM) | – | – |
| Cc1cc2nc(-c3cc(-c4ccccc4)ccn3)[nH]c2cc1C | 12.5 µg/mL (≈ 41.8 µM) | 12.5 µg/mL (≈ 41.8 µM) | 25 µg/mL (≈ 83.5 µM) | – | – |
| Cc1cc2nc(CCC3CCCCC3)[nH]c2cc1C | 0.75 µg/mL (≈ 2.93 µM) | 0.75 µg/mL (≈ 2.93 µM) | 0.75 µg/mL (≈ 2.93 µM) | 43.9 µM | 11.2 µM |
| Clc1cc2nc(CCCC3CCCCC3)[nH]c2cc1Cl | 6.2 µg/mL (≈ 19.9 µM) | 6.2 µg/mL (≈ 19.9 µM) | 12.5 µg/mL (≈ 40.2 µM) | – | – |
| Brc1ccc2[nH]c(CCC3CCCCC3)nc2c1 | 0.75 µg/mL (≈ 2.44 µM) | 0.75 µg/mL (≈ 2.44 µM) | 0.75 µg/mL (≈ 2.44 µM) | 32.6 µM | 13.4 µM |
| Fc1ccc2[nH]c(CCCC3CCCCC3)nc2c1 | 6.2 µg/mL (≈ 23.8 µM) | 6.2 µg/mL (≈ 23.8 µM) | 6.2 µg/mL (≈ 23.8 µM) | – | – |
| O=S(=O)(c1ccccc1)n1c(CCCc2ccccc2)nc2cc(F)ccc21 | 50 µg/mL (≈ 127 µM) | 100 µg/mL (≈ 254 µM) | 100 µg/mL (≈ 254 µM) | – | – |
| NNC(=O)c1ccncc1 [ISONIAZID] | 25 µg/mL (≈ 182 µM) | 12.5 µg/mL (≈ 91.1 µM) | 12.5 µg/mL (≈ 91.1 µM) | – | – |
| CS(=O)(=O)n1c(CCCc2ccccc2)nc2cc(F)ccc21 | 50 µg/mL (≈ 150 µM) | 50 µg/mL (≈ 150 µM) | 50 µg/mL (≈ 150 µM) | – | – |
| Brc1ccc2[nH]c(-c3cc(-c4ccccc4)ccn3)nc2c1 | 6.5 µg/mL (≈ 18.6 µM) | 12.5 µg/mL (≈ 35.7 µM) | 12.5 µg/mL (≈ 35.7 µM) | – | – |
| c1ccc(-c2ccnc(-c3nc4cccnc4[nH]3)c2)cc1 | 12.5 µg/mL (≈ 45.9 µM) | 12.5 µg/mL (≈ 45.9 µM) | 12.5 µg/mL (≈ 45.9 µM) | – | – |
| Cc1ccc2[nH]c(CCC3CCCCC3)nc2c1 | 1.5 µg/mL (≈ 6.19 µM) | 1.5 µg/mL (≈ 6.19 µM) | 1.5 µg/mL (≈ 6.19 µM) | – | – |
| Clc1cc2nc(CCCc3ccccc3)[nH]c2cc1Cl | 6.2 µg/mL (≈ 20.3 µM) | 6.2 µg/mL (≈ 20.3 µM) | 6.2 µg/mL (≈ 20.3 µM) | – | – |
